According to ChEMBL document CHEMBL2434844, “Synthesis, antimicrobial, antioxidant activities of novel 6-aryl-5-cyano thiouracil derivatives” (Eur J Med Chem, 2013):
In brackets after ≈: the same amount, converted by molar mass. Activity calls are given as the source filed them. The calls are words filed in the database; no cut-off is given here.

Columns and labels:
Type in all cases: functional
Candida albicans [1] = experiment: Antifungal activity against Candida albicans ATCC 26555 after 24 hrs by microdilution technique
Summary of the method: (§1)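 MIC by agar microdilution on Mueller-Hinton agar per NCCLS 1997. Bacteria subcultured overnight at 37 °C on MHA, Candida on SDA at 35 °C for 24-48 h, each passaged at least twice. Incubated 37 °C in humid chamber, read after 24 h.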

Candida albicans [2] = experiment: Antifungal activity against Candida albicans ATCC 26555 at 50 ug/ml after 48 hrs by disc-diffusion method; conditions: ATCC 26555, 48 h, read-out: DIZ
Aspergillus flavus [3] = experiment: Antifungal activity against Aspergillus flavus ATCC 11495 after 24 hrs by microdilution technique
Aspergillus flavus [4] = experiment: Antifungal activity against Aspergillus flavus ATCC 11495 at 50 ug/ml after 48 hrs by disc-diffusion method; conditions: ATCC 11495, 48 h, read-out: DIZ
Summary of the method: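 Disc diffusion per Bauer et al., following NCCLS conditions, on nutrient agar or Mueller-Hinton agar. Compounds were dissolved in sterile DMSO at 10 mg/mL stock, filtered at 0.2 µm and stored frozen at -15 °C. Test discs carried 10 mg/disc in DMSO, and fluconazole reference was 50 µg/mL. After 48 h incubation at 28 °C, inhibition zone diameter was read in mm.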

Aspergillus flavus [5] = experiment: Antifungal activity against Aspergillus flavus ATCC 11495 at 10 mg/disc after 48 hrs by disc-diffusion method
Summary of the method: (§2)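 Disc diffusion per Bauer method under NCCLS conditions on nutrient agar/Mueller-Hinton agar. Compound dissolved in sterile DMSO at 10 mg/mL, filtered 0.2 µm, stored frozen at -15 °C; 10 mg/disc in DMSO applied. DMSO control. Inhibition zone diameter measured in mm after 48 h incubation at 28 °C.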

Escherichia coli [6] = experiment: Antibacterial activity against Escherichia coli ATCC 11775 after 24 hrs by microdilution technique; summary of the method: as §1
Staphylococcus aureus [7] = experiment: Antibacterial activity against Staphylococcus aureus ATCC 12600 at 10 mg/disc after 48 hrs by disc-diffusion method; summary of the method: as §2
Staphylococcus aureus [8] = experiment: Antibacterial activity against Staphylococcus aureus ATCC 12600 after 24 hrs by microdilution technique; summary of the method: as §1
Bacillus cereus [9] = experiment: Antibacterial activity against Bacillus cereus ATCC 14579 at 10 mg/disc after 48 hrs by disc-diffusion method; summary of the method: as §2
Bacillus cereus [10] = experiment: Antibacterial activity against Bacillus cereus ATCC 14579 after 24 hrs by microdilution technique; summary of the method: as §1
Candida albicans [11] = experiment: Antifungal activity against Candida albicans ATCC 26555 at 10 mg/disc after 48 hrs by disc-diffusion method; summary of the method: as §2
[12] = system: Radical scavenging activity; experiment: Antioxidant activity assessed as DPPH free radical scavenging activity after 20 mins by UV-visible spectrophotometric analysis
Summary of the method: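 Kept in the dark at room temperature for 20 min, then absorbance read at 517 nm against DPPH blank, DMSO baseline. % scavenging = [(Ac−At)/Ac]×100; IC50 (µg/mL) from concentration plot; mean ± SEM, n=3, 8 replica each.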

Escherichia coli [13] = experiment: Antibacterial activity against Escherichia coli ATCC 11775 at 10 mg/disc after 48 hrs by disc-diffusion method; summary of the method: as §2

| SMILES | MIC (Candida albicans [1]; ATCC 26555, 24 h) [µg/mL] | zone of inhibition at 50 µg/mL (Candida albicans [2]) [mm] | MIC (Aspergillus flavus [3]; ATCC 11495, 24 h) [µg/mL] | zone of inhibition at 50 µg/mL (Aspergillus flavus [4]) [mm] | MIC (Candida albicans [1]) | diameter of the inhibition zone (DIZ) (Aspergillus flavus [5]) | MIC (Escherichia coli [6]; DSM 30083 = JCM 1649) | diameter of the inhibition zone (DIZ) (Staphylococcus aureus [7]) | MIC (Staphylococcus aureus [8]; ATCC 12600, 24 h) [µg/mL] | diameter of the inhibition zone (DIZ) (Bacillus cereus [9]) | MIC (Bacillus cereus [10]) | MIC (Aspergillus flavus [3]) | diameter of the inhibition zone (DIZ) (Candida albicans [11]) | Activity [12] | IC50 [12] [µg/mL] | diameter of the inhibition zone (DIZ) (Escherichia coli [13]; DSM 30083 = JCM 1649) | MIC (Escherichia coli [6]; DSM 30083 = JCM 1649, 24 h) [µg/mL] | MIC (Bacillus cereus [10]; ATCC 14579, 24 h) [µg/mL] | diameter of the inhibition zone (DIZ) (Escherichia coli [13]) [mm] | MIC (Staphylococcus aureus [8]) |
| --- | --- | --- | --- | --- | --- | --- | --- | --- | --- | --- | --- | --- | --- | --- | --- | --- | --- | --- | --- | --- |
| OC(Cn1cncn1)(Cn1cncn1)c1ccc(F)cc1F [FLUCONAZOLE] | 16 (≈ 52.2 µM) | 20 | 16 (≈ 52.2 µM) | 21 | – | – | – | – | – | – | – | – | – | – | – | – | – | – | – | – |
| N#Cc1c(-c2ccc(F)cc2)[nH]c(=S)n2c(=O)[nH]nc12 | – | – | – | – | inactive | inactive | inactive | 12 mm | 32 (≈ 111 µM) | inactive | inactive | inactive | inactive | Dose-dependent effect | 19.62 (≈ 68.3 µM) | inactive | – | – | – | – |
| COc1ccc(/C=N/Nc2nc(=S)[nH]c(-c3ccc(F)cc3)c2C#N)cc1 | 16 (≈ 42.2 µM) | – | 16 (≈ 42.2 µM) | – | – | 18 mm | – | 23 mm | 16 (≈ 42.2 µM) | 21 mm | – | – | 18 mm | Dose-dependent effect | 12.68 (≈ 33.4 µM) | – | 16 (≈ 42.2 µM) | 16 (≈ 42.2 µM) | 19 | – |
| COc1cc(-c2[nH]c(=S)n3cnnc3c2C#N)cc(OC)c1OC | 16 (≈ 46.6 µM) | – | 16 (≈ 46.6 µM) | – | – | 18 mm | – | 21 mm | 16 (≈ 46.6 µM) | 18 mm | – | – | 17 mm | – | – | – | 16 (≈ 46.6 µM) | 16 (≈ 46.6 µM) | 13 | – |
| COc1cc(-c2[nH]c(=S)n3c(=O)[nH]nc3c2C#N)cc(OC)c1OC | – | – | – | – | inactive | inactive | inactive | 10 mm | 64 (≈ 178 µM) | inactive | inactive | inactive | inactive | Dose-dependent effect | 9.34 (≈ 26 µM) | inactive | – | – | – | – |
| COc1cc(-c2[nH]c(=S)n3c(=S)[nH]nc3c2C#N)cc(OC)c1OC | 32 (≈ 85.2 µM) | – | – | – | – | inactive | – | inactive | – | 11 mm | – | inactive | 12 mm | – | – | – | 64 (≈ 170 µM) | 64 (≈ 170 µM) | 10 | inactive |
| Cc1cc(C)n(-c2nc(=S)[nH]c(-c3ccc(Br)cc3)c2C#N)n1 | – | – | – | – | inactive | inactive | – | 12 mm | 32 (≈ 82.8 µM) | 12 mm | – | inactive | inactive | – | – | – | 32 (≈ 82.8 µM) | 32 (≈ 82.8 µM) | 11 | – |
| N#Cc1c(NN)nc(=S)[nH]c1-c1ccc(Br)cc1 | – | – | – | – | inactive | inactive | – | 13 mm | 64 (≈ 199 µM) | 11 mm | – | inactive | inactive | – | – | – | 64 (≈ 199 µM) | 64 (≈ 199 µM) | 11 | – |
| COc1cc(-c2[nH]c(=S)n3c(=O)c(=O)[nH]nc3c2C#N)cc(OC)c1OC | – | – | 16 (≈ 41.3 µM) | – | inactive | 17 mm | inactive | 14 mm | 32 (≈ 82.6 µM) | inactive | inactive | – | inactive | Dose-dependent effect | 8.55 (≈ 22.1 µM) | inactive | – | – | – | – |
